# Only some compounds are listed: those with a hit (about 1.9% of all), similar ones and a draw of the others.
# STEP block: STEP phosphatase inhibitors, primary screen, biochemical, fluorescence intensity, uHTS; recombinant STEP, OMFP fluorogenic substrate; inhibition, % at 20 µM; 360,000 compounds, 0.25% hits; AID 588621, 2011;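 active = inhibition at 20 µM, scaled per plate between control wells, above about 37%, limit read from the data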
#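 System: STEP phosphatase, cell-free reaction; Buffer or medium: Bis-Tris pH 6.0 buffer with DTT, detergent; Incubation: 20 min at room temperature, dark; Measured by: fluorescence, 480/540 nm.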
# Scp-1 inhibitor: Scp-1 phosphatase inhibitors, primary screen, biochemical, colorimetric, uHTS | 340,000 compounds, 0.88% hits | Carboxy-terminal domain RNA polymerase II polypeptide A small phosphatase 1 (Homo … | Recombinant Scp1, phosphopeptide, malachite green phosphate absorbance | inhibition, % at 20 µM;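 active = inhibition above about 50% at 20 µM, limit read from the data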
# Target sequence (Q9GZU7 76-261 limits assumed): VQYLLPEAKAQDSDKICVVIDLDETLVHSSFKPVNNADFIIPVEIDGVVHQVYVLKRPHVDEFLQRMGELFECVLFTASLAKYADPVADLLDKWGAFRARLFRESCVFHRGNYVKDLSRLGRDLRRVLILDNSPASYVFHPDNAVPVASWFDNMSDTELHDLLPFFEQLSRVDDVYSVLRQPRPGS
#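 Material – SCP-1 phosphatase catalytic domain, residues 76-261 · Buffer or medium – Acidic Tris acetate buffer with magnesium and detergent · Also added – Phospho 17-mer peptide substrate · Compound – single 20 µM dose, 1% DMSO · Times – 45 min room-temperature reaction, 5 min colour, 30 min stabiliser · Technique – Phosphate-binding colour reagent, absorbance read at 630 nm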
# SUMO1-SIM PPI: modulators of SUMO1 protein-protein interactions, primary screen, biochemical, uHTS | SUMO1 binding to a labelled peptide, TR-FRET, 1 h | Small ubiquitin-related modifier 1 (Homo sapiens), P63165 | AID 602429, 2012 | inhibition, % at 20 µM | 360,000 compounds, 0.33% hits; in the data active = inhibition above about 37%
# Target sequence (P63165 whole entry, looked up): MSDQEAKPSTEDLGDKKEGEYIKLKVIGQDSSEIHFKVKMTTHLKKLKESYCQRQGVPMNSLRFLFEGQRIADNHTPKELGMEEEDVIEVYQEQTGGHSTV
# FAS-TE inh: FAS thioesterase domain inhibitors, primary screen, biochemical, fluorescence intensity, uHTS. Fatty acid synthase (Homo sapiens), P49327. recombinant FAS-TE, OMFH fluorogenic substrate, fluorescence endpoint. inhibition, % at 15 µM. 360,000 compounds, 0.67% hits;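 active = compounds whose normalised, plate-corrected inhibition of enzyme fluorescence in the single-dose primary screen is 50% or more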
# LMPTP inh: LMPTP phosphatase inhibitors, primary screen, biochemical, fluorescence intensity, uHTS; recombinant LMPTP-A, OMFP fluorogenic substrate; inhibition, % at 20 µM; 360,000 compounds, 0.22% hits;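 active = compounds that cut the enzyme signal by at least half of the control window in the single-dose screen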
# Target sequence (P24666 whole entry, looked up): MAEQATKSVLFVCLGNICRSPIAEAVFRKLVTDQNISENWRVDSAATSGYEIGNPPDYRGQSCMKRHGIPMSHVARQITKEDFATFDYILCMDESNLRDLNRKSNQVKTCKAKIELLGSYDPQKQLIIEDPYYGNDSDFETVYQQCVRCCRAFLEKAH
#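 Test system – LMPTP-A enzyme · Amount – LMPTP-A at 0.625 nM final in the reaction · Buffer or medium – Bis-Tris pH 6.0, DTT, detergent · Reagent – OMFP 400 µM · Doses – single 20 µM dose · Schedule – reaction 50 min, room temperature, dark · Detection – fluorescence intensity of OMFP turnover product · Evaluation – percent inhibition versus substrate-only and uninhibited controls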
# STEP inh conf: STEP phosphatase inhibitor hit confirmation, biochemical, fluorescence intensity, single concentration; 520 compounds, 32% hits; AID 623866, 2012; shares compounds with STEP block; recombinant STEP, OMFP fluorogenic substrate; inhibition, % at 20 µM; call rule not given here
# FAS-TE conf: FAS thioesterase domain inhibitors, confirmation, biochemical, fluorescence intensity, single concentration; shares compounds with FAS-TE inh; recombinant FAS-TE, OMFH fluorogenic substrate; inhibition, % at 15 µM; 2,300 compounds, 45% hits;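 active = compounds inhibiting the enzyme by at least 50% at 15 µM in any one of the replicates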
# A number is an active result; . = inactive; / = no result shown.
SMILES,STEP block,Scp-1 inhibitor,SUMO1-SIM PPI,FAS-TE inh,LMPTP inh,FAS-TE conf,others
C=CCn1c(C)c(C(C)=O)c(N2CCN(C(c3ccccc3)c3ccccc3)CC2)nc1=S,.,.,.,58,.,.,
CCN(CC)S(=O)(=O)c1ccc2oc(C(=O)NCc3ccc(C)cc3)c(C)c2c1,60.7,.,.,.,.,/,STEP inh conf=.
NC(=O)c1ccc(-c2ccc(Br)cc2)o1,.,.,.,.,.,/,
COc1ccc([N+](=O)[O-])cc1NC(=O)Cc1ccc(Cl)cc1,.,.,.,81,.,.,
O=C1OCCN1C(=O)[C@H]1[C@H](c2ccccc2)C(c2ccccc2)=NN1c1ccccc1,.,.,.,.,.,/,
Cc1cccc(C)c1NC(=O)c1nc(S(=O)(=O)Cc2ccccc2)ncc1Cl,.,.,.,.,.,/,
CCC(=O)OCCNc1cc(Sc2nc3ccccc3[nH]2)c2nonc2c1[N+](=O)[O-],.,.,.,80.3,.,82.6,
O=c1c2ccccc2sc2nc(C3CCCCC3)n(Cc3ccco3)c(=O)c12,.,.,.,.,.,/,
COc1cccc2cc(C(=O)NCCC3=CCCCC3)c(=O)oc12,.,.,.,59,.,.,
Cc1ccc(S(=O)(=O)Cn2nnnc2C(C(C)C)N2CCN(c3nc4ccccc4s3)CC2)cc1 (configuration not stated),.,.,.,60,.,.,
O=[N+]([O-])c1cccc(-c2nnc(C34CC5CC(CC(C5)C3)C4)o2)c1,.,.,.,.,.,/,
COCCN(C(=O)COC(=O)/C=C/c1ccc(SC)cc1)c1c(N)n(Cc2ccccc2)c(=O)[nH]c1=O,.,.,.,.,.,/,
CCN(CC)S(=O)(=O)c1ccc(N2CCOCC2)c(NC(=O)C23CC4CC(CC(Cl)(C4)C2)C3)c1,.,.,.,.,.,/,
COC(=O)c1ccc([N+](=O)[O-])cc1N1C(=O)C2C3CCC(C3)C2C1=O (configuration not stated),63.8,.,.,.,.,/,STEP inh conf=.
CN(CC(=O)Nc1ccc(F)cc1)C(=O)COC(=O)c1cc([N+](=O)[O-])ccc1N1CCOCC1,.,.,.,62,.,58,
COc1ccc(C(C)=NNc2ccc([N+](=O)[O-])cc2S(=O)(=O)Nc2ccccc2C(=O)O)c(OC)c1,.,.,.,71,.,68,
CCOC(=O)[C@]12CCC=C1N(Cc1ccccc1)C(=O)[C@H](CC(=O)NCc1cccc(C(F)(F)F)c1)C2,/,/,.,.,.,/,
COc1ccc(NC(=O)COC(=O)c2cc([N+](=O)[O-])ccc2N2CCOCC2)cc1,.,.,.,80,.,60,
Clc1ccccc1-c1nn2c(-c3ccccn3)nnc2s1,.,.,.,.,.,/,
CCOC(=O)C1=CC[C@H]2c3c(c4ccccc4n3C)C(=O)C1N2C,.,.,.,.,.,/,
Cc1ccc(S(=O)(=O)/C(C#N)=C/c2c(N3CCOCC3)nc3c(C)cccn3c2=O)cc1,.,.,.,56,.,.,
CCOC(=O)c1c(-c2ccc(C)o2)csc1NC(=O)COC(=O)c1ccc(NC(N)=O)cc1,.,.,.,.,.,/,
CCOC1=C2[C@@H](CN(S(=O)(=O)c3ccc(C)cc3)[C@H]2c2cccs2)[C@H]2C(=O)N(c3ccccc3)C(=O)[C@H]2C1,.,/,.,.,.,/,
Cn1cc(P(=O)(N2CCOCC2)N2CCOCC2)cc1P(=S)(N1CCOCC1)N1CCOCC1,61.7,.,.,.,.,/,STEP inh conf=.
C[C@H]1CN([C@@H](C)CO)S(=O)(=O)c2ccc(Br)cc2O[C@H]1CN(C)C(=O)Cc1ccccc1,.,/,.,.,.,/,
SMILES,STEP block,Scp-1 inhibitor,SUMO1-SIM PPI,FAS-TE inh,LMPTP inh,FAS-TE conf,others
Cc1c([N+](=O)[O-])cnc(Sc2ccccc2)c1[N+](=O)[O-],.,.,.,60.1,.,.,
O=C(NN=Cc1ccccc1O)c1cccc([N+](=O)[O-])c1,59.3,96.7,.,61.2,81.8,.,STEP inh conf=100.3
CC(C)(C)C1CCc2c(sc3ncn(N)c(=N)c23)C1 (configuration not stated),.,.,.,.,.,/,
CCOC(=O)C1CCN(C(=O)c2ccc3c(=O)n4nc(Nc5ccccc5OC)sc4nc3c2)CC1,.,/,.,54,.,59,
COc1ccccc1C(CNC(=O)c1cccc(S(=O)(=O)NCc2ccccc2)c1)N(C)C (configuration not stated),.,.,.,.,.,/,
O=C(NCCCN1CCOCC1)C(=O)NCC1OCCN1S(=O)(=O)c1ccc(Cl)cc1 (configuration not stated),.,/,.,.,.,/,
COc1cccc2cc(C(=O)NCCc3ccccc3)c(=O)oc12,.,.,.,.,.,/,
Cc1ccc(F)c(S(=O)(=O)NC(=O)C2(C)CCN2C(=O)Cc2cccs2)c1 (configuration not stated),.,/,.,.,.,/,
O=C1OCCN1c1c(-c2ccccc2)c(-c2cccs2)nc2c(-c3ccccc3)cccc12,.,.,.,52,.,.,
COc1ccc([C@H]2CC(=O)C=C(c3ccc(OC)c(F)c3)C2)cc1,.,.,.,.,.,/,
COc1ccc(NC(=O)c2cc(-c3cc(Cl)ccc3C)n[nH]2)cn1,.,/,.,.,.,/,
O=C(Oc1cccc(/C=N/Nc2nc(Nc3ccccc3)nc(N3CCOCC3)n2)c1)c1ccco1,.,.,.,62,.,.,
COc1ccc(-c2cc(C(=O)Nc3nc4c(C)cccc4s3)c3ccccc3n2)cc1OC,.,.,.,68,.,.,
COc1ccc(C(=O)Oc2ccc3ccc(=O)oc3c2)cc1,73.7,.,.,.,.,/,STEP inh conf=.
C[C@H]1CN([C@@H](C)CO)C(=O)c2cccc(NS(=O)(=O)c3cn(C)cn3)c2O[C@H]1CN(C)S(C)(=O)=O,.,.,.,.,.,/,

# High-throughput results (PubChem)
